# pIC50: −log10 of the molar value.
# What was measured:
# [1] = test system: Rattus norvegicus; assay: Reduction of LTB4 production in lung lavage fluid of calcium ionophore A23187 treated rat bronchoalveolar lavage model at 10 mg/kg, po administered 4 hrs prior to calcium ionophore A23187 challenge; format: functional; design: scale not given: the % may be the effect or the level left
# Procedure, shortened: (§1)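 Rat bronchoalveolar lavage model. Oral dose of 10 mg/kg as the sodium carboxylate salt, given 4 h before ionophore challenge. LTB4 and CysLT measured in lung lavage fluid; average plasma levels taken 3 h post dose.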
# [2] = test system: Rattus norvegicus; assay: Reduction of CysLT production in lung lavage fluid of calcium ionophore A23187 treated rat bronchoalveolar lavage model at 10 mg/kg, po administered 4 hrs prior to calcium ionophore A23187 challenge; format: functional; design: scale not given: the % may be the effect or the level left; procedure, shortened: as §1
# [3] = Half life in rat at 10 mg/kg, po; format: ADME, organism-based; design: dose 10 mg/kg, route oral; details: in vivo
# Procedure, shortened: (§2)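 Rat, oral dosing at 10 mg/kg given as the sodium carboxylate salt. Read-outs: F, clearance, Cmax, AUC and half-life.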
# [4] = test system: Blood; assay: Inhibition of LTB4 production in calcium ionophore treated A23187 human whole blood after 15 mins; format: functional, tissue-based; details: 0.25 h
# [5] = test system: Blood; assay: Reduction of LTB4 production in rat blood after 4 hrs; format: functional, tissue-based
# Procedure, shortened: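 Rat blood incubated with compound for 4 h, then ionophore challenge; inhibition of LTB4 production measured; IC50.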
# [6] = test system: Rattus norvegicus; assay: Reduction of LTB4 production in lung lavage fluid of po dosed calcium ionophore A23187 treated rat bronchoalveolar lavage model administered 4 hrs prior to calcium ionophore A23187 challenge; format: functional
# Procedure, shortened: (§3)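 Rat BAL model. Oral dose-response study with dosing 4 h before ionophore challenge; ED50 for LTB4 and CysLT in lavage fluid.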
# [7] = test system: Rattus norvegicus; assay: Reduction of LTB4 production in lung lavage fluid of calcium ionophore A23187 treated rat bronchoalveolar lavage model at 3 mg/kg, po administered 16 hrs prior to calcium ionophore A23187 challenge; format: functional; design: scale not given: the % may be the effect or the level left
# Procedure, shortened: (§4)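 Rat BAL model. 3 mg/kg given orally 16 h before ionophore challenge. LTB4 and CysLT inhibition measured in lavage fluid; average plasma levels measured at that time point.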
# [8] = Clearance in rat at 10 mg/kg, po; format: ADME, organism-based; design: dose 10 mg/kg, route oral; details: in vivo; procedure, shortened: as §2
# [9] = Plasma concentration in calcium ionophore A23187 treated rat bronchoalveolar lavage model at 3 mg/kg, po administered 16 hrs prior to calcium ionophore A23187 challenge; format: ADME, organism-based; design: dose 3 mg/kg, route oral; procedure, shortened: as §4
# [10] = Cmax in rat at 10 mg/kg, po; format: ADME, organism-based; design: dose 10 mg/kg, route oral; details: in vivo; procedure, shortened: as §2
# [11] = target: T1, Arachidonate 5-lipoxygenase-activating protein (Homo sapiens, UniProt P20292); assay: Binding affinity to FLAP in human PMN derived membrane; format: cell membranes
# T1 sequence (P20292 whole entry): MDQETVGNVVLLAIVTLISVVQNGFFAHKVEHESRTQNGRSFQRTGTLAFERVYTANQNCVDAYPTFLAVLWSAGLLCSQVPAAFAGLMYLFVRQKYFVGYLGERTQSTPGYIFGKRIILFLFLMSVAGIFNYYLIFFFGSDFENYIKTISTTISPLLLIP
# Procedure, shortened: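 FLAP binding measured in membranes derived from human polymorphonuclear leukocytes (PMN). IC50 values are the average of n ≥ 3.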
# [12] = target: Cytochrome P450 2C9 (Homo sapiens, UniProt P11712); assay: Inhibition of CYP2C9; format: ADME
# Chain of Cytochrome P450 2C9 (P11712 whole entry): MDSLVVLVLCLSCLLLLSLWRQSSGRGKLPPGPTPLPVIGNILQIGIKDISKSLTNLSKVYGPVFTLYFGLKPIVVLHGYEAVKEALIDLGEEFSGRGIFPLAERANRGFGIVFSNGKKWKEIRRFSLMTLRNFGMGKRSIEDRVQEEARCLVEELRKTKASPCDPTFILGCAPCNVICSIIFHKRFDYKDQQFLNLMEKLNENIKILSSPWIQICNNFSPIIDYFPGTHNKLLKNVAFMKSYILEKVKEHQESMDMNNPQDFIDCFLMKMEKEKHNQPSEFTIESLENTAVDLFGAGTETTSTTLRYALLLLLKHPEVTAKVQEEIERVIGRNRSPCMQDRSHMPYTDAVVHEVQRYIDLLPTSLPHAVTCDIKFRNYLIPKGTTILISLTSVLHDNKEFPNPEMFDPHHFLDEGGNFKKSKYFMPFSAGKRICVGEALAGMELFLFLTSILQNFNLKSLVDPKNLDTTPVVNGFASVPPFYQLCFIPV
# [13] = Solubility in 0.9% saline; format: physicochemical
# [14] = target: Cytochrome P450 2D6 (Homo sapiens, UniProt P10635); assay: Inhibition of CYP2D6; format: ADME
# Chain of Cytochrome P450 2D6 (P10635 whole entry): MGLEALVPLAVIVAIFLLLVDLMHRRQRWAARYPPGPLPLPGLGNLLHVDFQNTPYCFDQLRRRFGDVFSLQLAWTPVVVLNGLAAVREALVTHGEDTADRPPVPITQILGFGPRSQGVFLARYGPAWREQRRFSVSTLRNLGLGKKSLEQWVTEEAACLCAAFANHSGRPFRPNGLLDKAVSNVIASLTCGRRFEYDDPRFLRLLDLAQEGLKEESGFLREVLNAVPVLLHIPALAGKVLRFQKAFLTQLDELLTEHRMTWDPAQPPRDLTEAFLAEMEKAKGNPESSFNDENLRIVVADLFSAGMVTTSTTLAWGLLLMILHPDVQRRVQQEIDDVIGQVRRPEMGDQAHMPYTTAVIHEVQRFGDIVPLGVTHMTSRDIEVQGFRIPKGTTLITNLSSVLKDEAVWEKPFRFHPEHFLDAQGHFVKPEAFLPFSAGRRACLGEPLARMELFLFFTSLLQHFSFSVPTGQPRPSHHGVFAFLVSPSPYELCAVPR
# [15] = Bioavailability in rat at 10 mg/kg; format: ADME, organism-based; details: in vivo; procedure, shortened: as §2
# [16] = test system: Blood; assay: Inhibition of LTB4 production in calcium ionophore treated A23187 human whole blood after 5 hrs; format: functional, tissue-based
# Procedure, shortened: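 Human whole blood incubated with compound for an extended 5 h before ionophore challenge; LTB4 production measured. IC50 from n = 6, each n the average of two donors.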
# [17] = Plasma concentration in calcium ionophore A23187 treated rat bronchoalveolar lavage model at 10 mg/kg, po administered 4 hrs prior to calcium ionophore A23187 challenge measured 3 hrs after post dose; format: ADME, organism-based; design: dose 10 mg/kg, route oral; procedure, shortened: as §1
# [18] = target: Cytochrome P450 3A4 (Homo sapiens, UniProt P08684); assay: Induction of CYP3A4 activity; format: ADME
# Chain of Cytochrome P450 3A4 (P08684 whole entry): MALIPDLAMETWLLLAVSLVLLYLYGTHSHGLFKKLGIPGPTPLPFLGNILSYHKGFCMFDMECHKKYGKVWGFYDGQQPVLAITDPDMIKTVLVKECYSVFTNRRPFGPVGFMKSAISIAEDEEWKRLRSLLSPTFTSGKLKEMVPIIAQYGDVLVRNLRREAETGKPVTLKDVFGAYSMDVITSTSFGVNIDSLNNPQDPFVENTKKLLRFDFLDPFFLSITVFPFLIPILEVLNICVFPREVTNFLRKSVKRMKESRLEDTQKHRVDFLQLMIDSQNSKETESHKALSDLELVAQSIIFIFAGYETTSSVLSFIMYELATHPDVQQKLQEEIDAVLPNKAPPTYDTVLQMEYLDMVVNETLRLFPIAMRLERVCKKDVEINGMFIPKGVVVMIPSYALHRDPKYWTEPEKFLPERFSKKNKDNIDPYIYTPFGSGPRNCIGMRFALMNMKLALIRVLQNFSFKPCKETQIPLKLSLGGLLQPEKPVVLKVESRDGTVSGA
# Procedure, shortened: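 CYP3A4 induction assay measuring a compound's ability to raise CYP enzyme activity.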
# [19] = Inhibition of LTB4 production in calcium ionophore A23187 treated human leukocytes; format: functional, cell-based; details: Leukocyte
# Procedure, shortened: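 Human leukocytes challenged with calcium ionophore; LTB4 produced by the cells was measured. IC50 is the average of n ≥ 3.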
# [20] = Solubility in water; format: physicochemical
# [21] = test system: Blood; assay: Reduction of LTB4 production in rat blood after 3 hrs; format: functional, tissue-based
# [22] = test system: Rattus norvegicus; assay: Reduction of CysLT production in lung lavage fluid of po dosed calcium ionophore A23187 treated rat bronchoalveolar lavage model administered 4 hrs prior to calcium ionophore A23187 challenge; format: functional; procedure, shortened: as §3
# [23] = test system: Rattus norvegicus; assay: Reduction of CysLT production in lung lavage fluid of calcium ionophore A23187 treated rat bronchoalveolar lavage model at 3 mg/kg, po administered 16 hrs prior to calcium ionophore A23187 challenge; format: functional; design: scale not given: the % may be the effect or the level left; procedure, shortened: as §4
smiles,measurement,setting,value
COc1cnc(-c2ccc(Cn3c(CC(C)(C)C(=O)O)c(SC(C)(C)C)c4cc(OC[C@@H]5Cc6ccccc6N5C(C)=O)ccc43)cc2)nc1,Activity,[1],98%
same,Activity,[2],87%
same,half-life,[3],6.8 h
same,pIC50,[4],6.81
same,pIC50,[5],8.05
same,ED50,[6],0.8 mg/kg
same,Activity,[7],77%
same,CL/F,[8],0.66 L/h/kg
same,concentration at 16 h,[9],0.004 µM
same,Cmax,[10],1.6 µM
same,pIC50,[11],8.66
same,pIC50,[12],5.43
same,solubility,[13],0.03 mg/mL
same,INH,[14],> 30 µM
same,bioavailability,[15],29%
same,pIC50,[16],7.28
same,concentration at 3 h,[17],0.605 µM
same,Activity,[18],Not Active
same,pIC50,[19],9.22
same,solubility,[20],10 mg/mL
same,pIC50,[21],6.90
same,ED50,[22],1.4 mg/kg
same,Activity,[23],45%

# — ChEMBL document CHEMBL1153124, “5-Lipoxygenase-activating protein inhibitors. Part 2: 3-{5-((S)-1-Acetyl-2,3-dihydro-1H-indol-2-ylmethoxy)-3-tert-butylsulfanyl-1-[4-(5-methoxy-pyrimidin-2-yl)-benzyl]-1H-indol-2-yl}-2,2-dimethyl-propionic acid (AM679)--a potent FLAP inhibitor” (Bioorg Med Chem Lett, 2010)
